Test results: ChEMBL document CHEMBL3853297, “Synthesis and biological evaluation of 4-(2-fluorophenoxy)-3,3'-bipyridine derivatives as potential c-met inhibitors” (Eur J Med Chem, 2016)

Columns and labels:
[1] = Cytotoxicity against human MKN45 cells after 72 hrs by MTT assay; settings: MKN-45, 72 h
[2] = Cytotoxicity against human HT-29 cells after 72 hrs by MTT assay; type: functional, cell-based; settings: HT-29, 72 h
Summary of the method: (§1)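 Cells grown in MEM with 10% FBS; about 4×10^3 cells per well of 96-well plate, 24 h at 37 °C, 5% CO2, then test compounds at indicated final concentrations for 72 h. Each tested three times; IC50 as mean ± SD.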

[3] = Cytotoxicity against human A549 cells after 72 hrs by MTT assay; settings: A549, 72 h
[4] = Cytotoxicity against human MDA-MB-231 cells after 72 hrs by MTT assay; type: functional, cell-based; settings: MDA-MB-231, 72 h; summary of the method: as §1

Structure (SMILES): O=C(Nc1ccc(Oc2ccncc2-c2cccnc2)c(F)c1)c1nn(-c2ccc(F)cc2)c(=O)c2ccccc12
- IC50 [1]: 0.32 µM
- IC50 [2]: 0.99 µM
- IC50 [3]: 0.82 µM

Structure (SMILES): O=C(Nc1ccc(Oc2ccncc2-c2cccnc2)c(F)c1)C1=NN(c2ccc(F)c(F)c2)c2ccccc2S1(=O)=O
- IC50 [4]: 0.034 µM
- IC50 [1]: 0.09 µM
- IC50 [2]: 1.55 µM
- IC50 [3]: 1.3 µM

Structure (SMILES): O=C(Nc1ccc(Oc2ccncc2-c2cccnc2)c(F)c1)c1ccnn(-c2ccc(F)cc2)c1=O
- IC50 [4]: 5.2 µM
- IC50 [1]: 3.12 µM
- IC50 [2]: 4.77 µM
- IC50 [3]: 2.88 µM

Structure (SMILES): COc1ccc(-n2nc(C(=O)Nc3ccc(Oc4ccncc4-c4cccnc4)c(F)c3)c(=O)n(C)c2=O)c(OC)c1
- IC50 [4]: 3.27 µM
- IC50 [1]: 2.82 µM
- IC50 [2]: 0.89 µM
- IC50 [3]: 0.89 µM

Structure (SMILES): Cn1cc(-c2ccc(F)cc2)cc(C(=O)Nc2ccc(Oc3ccncc3-c3cccnc3)c(F)c2)c1=O
- IC50 [4]: 11.9 µM
- IC50 [1]: 7.1 µM
- IC50 [2]: 11.2 µM
- IC50 [3]: 8.3 µM

Structure (SMILES): O=C(Nc1ccc(Oc2ccncc2-c2cccnc2)c(F)c1)c1nn(-c2cccc(F)c2)c(=O)c2ccccc12
- IC50 [4]: 0.072 µM
- IC50 [1]: 0.027 µM
- IC50 [2]: 0.41 µM
- IC50 [3]: 1.75 µM

Structure (SMILES): COc1ccc(Nc2cc(Nc3ccc(Oc4ccncc4-c4cccnc4)c(F)c3)ncn2)cc1
- IC50 [1]: 1.01 µM
- IC50 [2]: 4.11 µM
- IC50 [3]: 2.14 µM

Structure (SMILES): Cn1cc(-c2ccccc2)cc(C(=O)Nc2ccc(Oc3ccncc3-c3cccnc3)c(F)c2)c1=O
- IC50 [4]: 9.5 µM
- IC50 [1]: 5.4 µM
- IC50 [2]: 7.42 µM
- IC50 [3]: 7.6 µM

Structure (SMILES): Cn1c(=O)c(C(=O)Nc2ccc(Oc3ccncc3-c3cccnc3)c(F)c2)nn(-c2cccc(C(F)(F)F)c2)c1=O
- IC50 [4]: 3.98 µM
- IC50 [1]: 1.95 µM
- IC50 [2]: 0.51 µM
- IC50 [3]: 0.46 µM

Structure (SMILES): Cn1c(=O)c(C(=O)Nc2ccc(Oc3ccncc3-c3cccnc3)c(F)c2)nn(-c2ccc(F)c(Cl)c2)c1=O
- IC50 [4]: 11.3 µM
- IC50 [1]: 10.1 µM
- IC50 [2]: 4.78 µM
- IC50 [3]: 12.5 µM

Structure (SMILES): Fc1ccc(Nc2cc(Nc3ccc(Oc4ccncc4-c4cccnc4)c(F)c3)ncn2)cc1
- IC50 [4]: 14.1 µM
- IC50 [1]: 0.16 µM
- IC50 [2]: 0.33 µM
- IC50 [3]: 0.71 µM

Structure (SMILES): Cn1c(=O)c(C(=O)Nc2ccc(Oc3ccncc3-c3cccnc3)c(F)c2)nn(-c2ccccc2F)c1=O
- IC50 [4]: 6.76 µM
- IC50 [1]: 4.78 µM
- IC50 [2]: 2.1 µM
- IC50 [3]: 0.61 µM

Structure (SMILES): Cn1c(=O)c(C(=O)Nc2ccc(Oc3ccncc3-c3cccnc3)c(F)c2)nn(-c2ccc(Cl)cc2)c1=O
- IC50 [4]: 3.22 µM
- IC50 [1]: 1.6 µM
- IC50 [2]: 0.44 µM
- IC50 [3]: 0.93 µM

Structure (SMILES): Fc1ccc(Nc2cc(Nc3ccc(Oc4ccncc4-c4cccnc4)c(F)c3)ncn2)cc1F
- IC50 [4]: 6.77 µM
- IC50 [1]: 0.08 µM
- IC50 [2]: 2.32 µM
- IC50 [3]: 7.63 µM

Structure (SMILES): O=C(Nc1ccc(Oc2ccncc2-c2cccnc2)c(F)c1)c1ccnn(-c2ccc(Cl)cc2)c1=O
- IC50 [4]: 4.84 µM
- IC50 [1]: 4.23 µM
- IC50 [2]: 4.56 µM
- IC50 [3]: 6.56 µM

Structure (SMILES): Cn1c(=O)c(C(=O)Nc2ccc(Oc3ccncc3-c3cccnc3)c(F)c2)nn(-c2c(Cl)cccc2Cl)c1=O
- IC50 [4]: 9.69 µM
- IC50 [1]: 3.93 µM
- IC50 [2]: 0.78 µM
- IC50 [3]: 0.72 µM

Structure (SMILES): O=C(Nc1ccc(Oc2ccncc2-c2cccnc2)c(F)c1)c1nn(-c2ccccc2)c(=O)c2ccccc12
- IC50 [4]: 8.2 µM
- IC50 [1]: 0.09 µM
- IC50 [2]: 1.24 µM
- IC50 [3]: 7.9 µM

Structure (SMILES): Fc1cc(Nc2cc(Nc3cccc(Cl)c3)ncn2)ccc1Oc1ccncc1-c1cccnc1
- IC50 [4]: 0.09 µM
- IC50 [1]: 0.03 µM
- IC50 [2]: 0.69 µM
- IC50 [3]: 0.18 µM

Structure (SMILES): O=C(Nc1ccc(Oc2ccncc2-c2cccnc2)c(F)c1)c1nn(-c2ccc(Cl)cc2)c(=O)c2ccccc12
- IC50 [1]: 0.43 µM
- IC50 [2]: 0.71 µM
- IC50 [3]: 1.02 µM

Structure (SMILES): COc1ccc(-n2nc(C(=O)Nc3ccc(Oc4ccncc4-c4cccnc4)c(F)c3)c3ccccc3c2=O)cc1
- IC50 [4]: 10.4 µM
- IC50 [1]: 0.74 µM
- IC50 [3]: 6.8 µM

Structure (SMILES): Fc1cc(Nc2cc(Nc3ccc(Cl)cc3)ncn2)ccc1Oc1ccncc1-c1cccnc1
- IC50 [1]: 0.24 µM
- IC50 [2]: 0.98 µM
- IC50 [3]: 1.61 µM

Structure (SMILES): O=C(Nc1ccc(Oc2ccncc2-c2cccnc2)c(F)c1)C1=NN(c2cccc(F)c2)c2ccccc2S1(=O)=O
- IC50 [4]: 0.01 µM
- IC50 [1]: 0.003 µM
- IC50 [2]: 0.43 µM
- IC50 [3]: 0.9 µM

Structure (SMILES): COc1cc(Nc2cc(Nc3ccc(Oc4ccncc4-c4cccnc4)c(F)c3)ncn2)cc(OC)c1
- IC50 [4]: 4.24 µM
- IC50 [1]: 1.75 µM
- IC50 [2]: 1.13 µM
- IC50 [3]: 0.56 µM

Structure (SMILES): Fc1cc(Nc2cc(Nc3ccccc3)ncn2)ccc1Oc1ccncc1-c1cccnc1
- IC50 [4]: 2.74 µM
- IC50 [1]: 6.3 µM
- IC50 [2]: 0.88 µM
- IC50 [3]: 0.41 µM

Structure (SMILES): O=C(Nc1ccc(Oc2ccncc2-c2cccnc2)c(F)c1)C1=NN(c2ccccc2C(F)(F)F)c2ccccc2S1(=O)=O
- IC50 [4]: 0.046 µM
- IC50 [1]: 0.027 µM
- IC50 [2]: 0.19 µM
- IC50 [3]: 0.12 µM
